Key:
Format in all cases: functional
TLX-5 [1] = assay: (§1) In vivo antitumor activity against the TLX5 lymphoma cell line in mouse species CBA/CA after intraperitoneal administration (inoculum cells-2x10E5,sc) at the dose of 160 mg/kg on 5th day
TLX-5 [2] = assay: In vivo antitumor activity against the TLX5 lymphoma cell line in mouse species CBA/CA after intraperitoneal administration (inoculum cells-2x10E5,sc) at the dose of 20 mg/kg on 5th day
TLX-5 [3] = assay: In vivo antitumor activity against the TLX5 lymphoma cell line in mouse species CBA/CA after intraperitoneal administration (inoculum cells-2x10E5,sc) at the dose of 40 mg/kg on 5th day
TLX-5 [4] = assay: In vivo antitumor activity against the TLX5 lymphoma cell line in mouse species CBA/CA after intraperitoneal administration (inoculum cells-2x10E5,sc) at the dose of 320 mg/kg on 5th day
TLX-5 [5] = assay: In vivo antitumor activity against the TLX5 lymphoma cell line in mouse species CBA/CA after intraperitoneal administration (inoculum cells-2x10E5,sc) at the dose of 80 mg/kg on 5th day
TLX-5 [6] = assay: In vivo antitumor activity against the TLX5 lymphoma cell line in mouse species CBA/CA after intraperitoneal administration (inoculum cells-2x10E5,sc) at the dose of 80 mg/kg
Summary of the method: (§2)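 CBA/CA mice were inoculated with 2 × 10^5 TLX5 lymphoma cells. Drug given intraperitoneally in 10% Me2SO in arachis oil, 5 mice per dose, and the experiment lasted 60 days. Survivors at 60 days were recorded. T/C % = mean death day of treated animals / mean death day of control animals.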

TLX-5 [7] = assay: (§3) In vivo antitumor activity against the TLX5 lymphoma cell line in mouse species CBA/CA after intraperitoneal administration (inoculum cells-2x10E5,sc) at the dose of 160 mg/kg
Summary of the method: (§4)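 CBA/CA mice were implanted sc with 2 × 10^5 TLX5 lymphoma cells. Compound was given ip on day 3 in 10% Me2SO in arachis oil, over 60 days, in groups of 5. T/C% = mean death day of treated/mean death day of controls. Survivors to day 60 were counted.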

TLX-5 [8] = assay: In vivo antitumor activity against the TLX5 lymphoma cell line in mouse species CBA/CA after intraperitoneal administration (inoculum cells-2x10E5,sc) at the dose of 40 mg/kg; summary of the method: as §2
TLX-5 [9] = assay: (§5) In vivo antitumor activity against the TLX5 lymphoma cell line in mouse species CBA/CA after intraperitoneal administration (inoculum cells-2x10E5,sc) at the dose of 20 mg/kg; summary of the method: as §2
L1210 [10] = assay: In vivo antitumor activity against the L1210 leukemia cell line in mouse species B6D2F1 after peroral administration (inoculum cells-10E5,iv) at the dose of 10 mg/kg; conditions: route oral
L1210 [11] = assay: In vivo antitumor activity against the L1210 leukemia cell line in mouse species B6D2F1 after peroral administration (inoculum cells-10E5,iv) at the dose of 40 mg/kg on 7th day; conditions: route oral
Summary of the method: (§6)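 B6D2F1 mice were inoculated with 10^5 L1210 leukemia cells, ip or iv as the line states. Compound was given orally as a suspension in 1% (carboxymethyl)cellulose in water, dosed on day 1 or 3, over 28–39 days. T/C% = mean death day of treated/mean death day of controls. Survivors to the end were counted in groups of 7–8.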

TLX-5 [12] = assay: In vivo antitumor activity against the TLX5 lymphoma cell line in mouse species CBA/CA after intraperitoneal administration (inoculum cells-2x10E5,sc) at the dose of 10 mg/kg
L1210 [13] = assay: In vivo antitumor activity against the L1210 leukemia cell line in mouse species B6D2F1 after peroral administration (inoculum cells-10E5,iv) at the dose of 20 mg/kg; conditions: route oral
L1210 [14] = assay: In vivo antitumor activity against the L1210 leukemia cell line in mouse species B6D2F1 after peroral administration (inoculum cells-10E5,iv) at the dose of 40 mg/kg; conditions: route oral
L1210 [15] = assay: In vivo antitumor activity against the L1210 leukemia cell line in mouse species B6D2F1 after peroral administration (inoculum cells-10E5,iv) at the dose of 10 mg/kg on 7th day; conditions: route oral
TLX-5 [16] = assay: In vivo antitumor activity against the TLX5 lymphoma cell line in mouse species CBA/CA after intraperitoneal administration (inoculum cells-2x10E5,sc) at the dose of 10 mg/kg on 5th day
L1210 [17] = assay: In vivo antitumor activity against the L1210 leukemia cell line in mouse species B6D2F1 after peroral administration (inoculum cells-10E5,iv) at the dose of 20 mg/kg on 7th day; conditions: route oral; summary of the method: as §6
TLX-5 [18] = assay: In vivo antitumor activity against the TLX5 lymphoma cell line in mouse species CBA/CA after intraperitoneal administration (inoculum cells-2x10E5,sc) at the dose of 640 mg/kg; summary of the method: as §2
TLX-5 [19] = assay: In vivo antitumor activity against the TLX5 lymphoma cell line in mouse species CBA/CA after intraperitoneal administration (inoculum cells-2x10E5,sc) at the dose of 320 mg/kg; summary of the method: as §2
TLX-5 [20] = assay: as §3; summary of the method: as §2; remark: listed apart in the source
TLX-5 [21] = assay: In vivo antitumor activity against the TLX5 lymphoma cell line in mouse species CBA/CA after intraperitoneal administration (inoculum cells-2x10E5,sc) at the dose of 640 mg/kg on 5th day
L1210 [22] = assay: In vivo antitumor activity against the L1210 leukemia cell line in mouse species B6D2F1 after peroral administration (inoculum cells-10E5,iv) at the dose of 5 mg/kg on 7th day; conditions: route oral
TLX-5 [23] = assay: as §5; summary of the method: as §4; remark: listed apart in the source
TLX-5 [24] = assay: In vivo antitumor activity against the TLX5 lymphoma cell line in mouse species CBA/CA after intraperitoneal administration (inoculum cells-2x10E5,sc) at the dose of 5 mg/kg on 5th day
L1210 [25] = assay: In vivo antitumor activity against the L1210 leukemia cell line in mouse species B6D2F1 after peroral administration (inoculum cells-10E5,ip) at the dose of 80 mg/kg on 10th day; conditions: route oral; summary of the method: as §6
L1210 [26] = assay: In vivo antitumor activity against the L1210 leukemia cell line in mouse species B6D2F1 after peroral administration (inoculum cells-10E5,iv) at the dose of 100 mg/kg; conditions: route oral
L1210 [27] = assay: In vivo antitumor activity against the L1210 leukemia cell line in mouse species B6D2F1 after peroral administration (inoculum cells-10E5,iv) at the dose of 100 mg/kg on 7th day; conditions: route oral; summary of the method: as §6
L1210 [28] = assay: In vivo antitumor activity against the L1210 leukemia cell line in mouse species B6D2F1 after peroral administration (inoculum cells-10E5,iv) at the dose of 50 mg/kg on 7th day; conditions: route oral; summary of the method: as §6
L1210 [29] = assay: In vivo antitumor activity against the L1210 leukemia cell line in mouse species B6D2F1 after peroral administration (inoculum cells-10E5,iv) at the dose of 200 mg/kg on 10th day; conditions: route oral; summary of the method: as §6
L1210 [30] = assay: In vivo antitumor activity against the L1210 leukemia cell line in mouse species B6D2F1 after peroral administration (inoculum cells-10E5,iv) at the dose of 200 mg/kg; conditions: route oral
L1210 [31] = assay: In vivo antitumor activity against the L1210 leukemia cell line in mouse species B6D2F1 after peroral administration (inoculum cells-10E5,iv) at the dose of 50 mg/kg; conditions: route oral
L1210 [32] = assay: In vivo antitumor activity against the L1210 leukemia cell line in mouse species B6D2F1 after peroral administration (inoculum cells-10E5,ip) at the dose of 80 mg/kg on 8th day; conditions: route oral; summary of the method: as §6
L1210 [33] = assay: In vivo antitumor activity against the L1210 leukemia cell line in mouse species B6D2F1 after peroral administration (inoculum cells-10E5,ip at the dose of 160 mg/kg; conditions: route oral
L1210 [34] = assay: In vivo antitumor activity against the L1210 leukemia cell line in mouse species B6D2F1 after peroral administration (inoculum cells-10E5,ip) at the dose of 40 mg/kg on 8th day; conditions: route oral; summary of the method: as §6
L1210 [35] = assay: In vivo antitumor activity against the L1210 leukemia cell line in mouse species B6D2F1 after peroral administration (inoculum cells-10E5,ip) at the dose of 160 mg/kg on 8th day; conditions: route oral; summary of the method: as §6
L1210 [36] = assay: In vivo antitumor activity against the L1210 leukemia cell line in mouse species B6D2F1 after peroral administration (inoculum cells-10E5,ip)at the dose of 320 mg/kg on 7th day; conditions: route oral; summary of the method: as §6
L1210 [37] = assay: In vivo antitumor activity against the L1210 leukemia cell line in mouse species B6D2F1 after peroral administration (inoculum cells-10E5,ip) at the dose of 40 mg/kg; conditions: route oral
L1210 [38] = assay: In vivo antitumor activity against the L1210 leukemia cell line in mouse species B6D2F1 after peroral administration (inoculum cells-10E5,ip) at the dose of 80 mg/kg; conditions: route oral
TLX-5 [39] = assay: as §1; summary of the method: as §2; remark: listed apart in the source
L1210 [40] = assay: In vivo antitumor activity against the L1210 leukemia cell line in mouse species B6D2F1 after peroral administration (inoculum cells-10E5,ip) at the dose of 320 mg/kg; conditions: route oral

O=C(Nc1ccccc1)c1ncn2c(=O)n(CCCl)nnc12
Survivors (TLX-5 [1]): 0 | Survivors (TLX-5 [2]): 0 | Survivors (TLX-5 [3]): 0 | Survivors (TLX-5 [4]): 0 | Survivors (TLX-5 [5]): 0

O=C(NC1CCCCC1)c1ncn2c(=O)n(CCCl)nnc12
T/C (TLX-5 [6]): >277% | Survivors (TLX-5 [2]): 0 | Survivors (TLX-5 [7]): 0 | Survivors (TLX-5 [3]): 0 | T/C (TLX-5 [8]): 125% | Survivors (TLX-5 [4]): 0 | T/C (TLX-5 [9]): 109% | Survivors (TLX-5 [5]): 1

O=C(NCCCl)c1ncn2c(=O)n(CCCl)nnc12
T/C (L1210 [10]): 121% | Survivors (L1210 [11]): 0 | T/C (TLX-5 [12]): 103% | T/C (L1210 [13]): 183% | T/C (L1210 [14]): 227% | Survivors (TLX-5 [2]): 0 | Survivors (L1210 [15]): 0 | Survivors (TLX-5 [3]): 3 | Survivors (TLX-5 [16]): 0 | Survivors (L1210 [17]): 0 | T/C (TLX-5 [8]): >361% | T/C (TLX-5 [9]): 142% | Survivors (TLX-5 [5]): 0

CCOC(=O)CNC(=O)c1ncn2c(=O)n(CCCl)nnc12
T/C (TLX-5 [18]): 139% | T/C (TLX-5 [19]): 114% | Survivors (TLX-5 [1]): 0 | T/C (TLX-5 [6]): 96% | T/C (TLX-5 [20]): 105% | Survivors (TLX-5 [21]): 0 | Survivors (TLX-5 [4]): 0 | Survivors (TLX-5 [5]): 0

NC(=O)c1ncn2c(=O)n(CCCl)nnc12 [MITOZOLOMIDE]
Survivors (L1210 [22]): 0 | Survivors (TLX-5 [23]): 0 | Survivors (TLX-5 [24]): 0 | Survivors (L1210 [15]): 0 | Survivors (TLX-5 [16]): 0 | Survivors (L1210 [17]): 0

CNC(=O)c1ncn2c(=O)n(CCCl)nnc12
Survivors (L1210 [25]): 0 | Survivors (TLX-5 [24]): 0 | Survivors (TLX-5 [16]): 0 | T/C (TLX-5 [9]): >154% | Survivors (TLX-5 [5]): 0

CC(C)(C)NC(=O)c1ncn2c(=O)n(CCCl)nnc12
T/C (L1210 [26]): 149% | Survivors (L1210 [27]): 0 | Survivors (L1210 [28]): 0 | Survivors (L1210 [29]): 0 | T/C (L1210 [30]): 307% | T/C (L1210 [31]): 132%

O=C(O)c1ncn2c(=O)n(CCCl)nnc12
Survivors (L1210 [32]): 0 | T/C (TLX-5 [19]): 223% | T/C (L1210 [33]): 107% | Survivors (L1210 [34]): 0 | T/C (TLX-5 [6]): 106% | Survivors (L1210 [35]): 0 | Survivors (L1210 [36]): 0 | Survivors (TLX-5 [2]): 0 | T/C (L1210 [37]): 102% | Survivors (TLX-5 [7]): 0 | T/C (L1210 [38]): 101% | Survivors (TLX-5 [3]): 0 | T/C (TLX-5 [8]): 103% | Survivors (TLX-5 [4]): 0 | T/C (TLX-5 [9]): 102% | Survivors (TLX-5 [5]): 0 | T/C (TLX-5 [39]): 108% | T/C (L1210 [40]): 106%
